Experimental data reported in ChEMBL document CHEMBL4765388, “Fluoropyrimidin-2,4-dihydroxy-5-isopropylbenzamides as antitumor agents against CRC and NSCLC cancer cells” (Eur J Med Chem, 2020).
Activity calls are given as the source filed them. The rule behind the calls is not given here.

Legend:
HCT-116 [1] = assay: Antiproliferative activity against human HCT-116 cells measured after 48 hrs by SRB assay; format: functional
Procedure, shortened: (§1)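 Cells seeded and cultured overnight, then exposed to a gradient of compound concentrations for 48 h in medium with 5% FBS. A time-zero plate was fixed with 10% TCA at drug addition. After treatment, cells were fixed with 10% TCA and stained with 0.4% SRB in 1% acetic acid. Bound dye was dissolved in 10 mM trizma base, absorbance read at 515 nm, and GI50 derived. Each experiment was run at least three times.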

[2] = target: Heat shock protein HSP 90-alpha (Homo sapiens, UniProt P07900); assay: Inhibition of recombinant human full-length C-terminal Hsi-tagged HSP90alpha (1 to 732 residues) expressed in Escherichia coli measured after 2 to 3 hrs by FITC-labeled geldanamycin probe based fluorescence polarization assay
NCI-H1975 [3] = assay: Antiproliferative activity against human NCI-H1975 cells measured after 48 hrs by SRB assay; format: functional; procedure, shortened: as §1
A549 [4] = assay: Antiproliferative activity against human A549 cells measured after 48 hrs by SRB assay; format: functional
Procedure, shortened: as §1, with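 “acid.” for “acid. Bound dye was dissolved in 10 mM trizma base, absorbance read at 515 nm, and GI50 derived.”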

NCI-H460 = assay: Antiproliferative activity against human NCI-H460 cells measured after 48 hrs by SRB assay; format: functional; procedure, shortened: as §1
NCI-H1975 [5] = assay: Cell cycle arrest in human NCI-H1975 cells assessed as accumulation at sub-G1 phase at 0.075 to 1.25 uM measured after 48 hrs by propidium iodide staining based flow cytometry; format: functional; settings: dose 0.075-1.25 µM
Procedure, shortened: (§2)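 Cells in RPMI 1640 with 10% FBS, 37 °C, 5% CO2; 2.5×10^5/well, treated with DMSO or compound. Washed in PBS, fixed overnight in ice-cold 70% EtOH at -20 °C, stained in PBS with propidium iodide 80 µg/ml, Triton X-100 0.1% and RNase A 100 µg/ml. DNA content measured by FACScan; sub-G1 fraction quantified; means ± S.D., ≥3 independent experiments.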

HCT-116 [6] = assay: Potency index, ratio of BIIB021 IC50 to test compound IC50 for human HCT-116 cells; format: functional
A549 [7] = assay: Inhibition of HSP90 in human A549 cells assessed as down regulation of AKT expression at 0.075 to 1.25 uM after 24 hrs by Western blot analysis; format: cell-based; settings: dose 0.075-1.25 µM
A549 [8] = assay: Cell cycle arrest in human A549 cells assessed as accumulation at sub-G1 phase at 0.15 to 2.5 uM measured after 48 hrs by propidium iodide staining based flow cytometry; format: functional; settings: dose 0.15-2.5 µM; procedure, shortened: as §2
A549 [9] = assay: Inhibition of colony formation in human A549 cells at 0.009 to 0.018 uM measured after 24 hrs by crystal violet staining based assay; format: functional, cell-based; settings: dose 0.009-0.018 µM
Procedure, shortened: (§3)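 Cells at 5×10^3/well, exposed to DMSO or compound for 24 h. Drug was washed out, and cells were trypsinized, replated and grown for 10 days. Colonies were fixed and stained with crystal violet (0.5% in 70% EtOH) and counted as % of control. Repeated at least twice.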

NCI-H1975 [10] = assay: Inhibition of HSP90 in human NCI-H1975 cells assessed as down regulation of AKT expression at 0.075 to 1.25 uM after 24 hrs by Western blot analysis; format: cell-based; settings: dose 0.075-1.25 µM
NCI-H1975 [11] = assay: Induction of apoptosis in human NCI-H1975 cells assessed as increase in cleaved caspase 3 expression after 48 hrs by Western blot analysis; format: functional, cell-based
Procedure, shortened: (§4)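 Cells grown in RPMI 1640 with 10% FBS were left to attach overnight, then exposed to compound at stated concentrations for 48 h. Lysates were immunoblotted for cleaved PARP, γH2AX and cleaved caspase-3, -8 and -9. Each experiment was done at least three times.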

NCI-H1975 [12] = assay: Inhibition of colony formation in human NCI-H1975 cells at 0.009 to 0.018 uM measured after 24 hrs by crystal violet staining based assay; format: functional, cell-based; settings: dose 0.009-0.018 µM; procedure, shortened: as §3
A549 [13] = assay: Induction of apoptosis in human A549 cells assessed as increase in cleaved caspase 3 expression after 48 hrs by Western blot analysis; format: functional, cell-based; procedure, shortened: as §4
NCI-H1975 [14] = assay: Induction of apoptosis in human NCI-H1975 cells assessed as increase in cleaved caspase 8 expression after 48 hrs by Western blot analysis; format: functional, cell-based; procedure, shortened: as §4
NCI-H1975 [15] = assay: Inhibition of HSP90 in human NCI-H1975 cells assessed as down regulation of EGFR expression at 0.075 to 1.25 uM after 24 hrs by Western blot analysis; format: cell-based; settings: dose 0.075-1.25 µM
A549 [16] = assay: Induction of apoptosis in human A549 cells assessed as increase in cleaved caspase 9 expression after 48 hrs by Western blot analysis; format: functional, cell-based; procedure, shortened: as §4
A549 [17] = assay: Induction of apoptosis in human A549 cells assessed as increase in activated gamma H2AX expression after 48 hrs by Western blot analysis; format: functional, cell-based; procedure, shortened: as §4
NCI-H1975 [18] = assay: Induction of apoptosis in human NCI-H1975 cells assessed as increase in cleaved caspase 9 expression after 48 hrs by Western blot analysis; format: functional, cell-based; procedure, shortened: as §4
A549 [19] = assay: Inhibition of HSP90 in human A549 cells assessed as upregulation of HSP70 expression at 0.075 to 1.25 uM after 24 hrs by Western blot analysis; format: cell-based; settings: dose 0.075-1.25 µM
NCI-H1975 [20] = assay: Induction of apoptosis in human NCI-H1975 cells assessed as increase in activated gamma H2AX expression after 48 hrs by Western blot analysis; format: functional, cell-based; procedure, shortened: as §4
A549 [21] = assay: Induction of apoptosis in human A549 cells assessed as increase in cleaved PARP expression after 48 hrs by Western blot analysis; format: functional, cell-based; procedure, shortened: as §4
A549 [22] = assay: Induction of apoptosis in human A549 cells assessed as increase in cleaved caspase 8 expression after 48 hrs by Western blot analysis; format: functional, cell-based; procedure, shortened: as §4
NCI-H1975 [23] = assay: Induction of apoptosis in human NCI-H1975 cells assessed as increase in cleaved PARP expression after 48 hrs by Western blot analysis; format: functional, cell-based; procedure, shortened: as §4
HCT-116 [24] = assay: Inhibition of colony formation in human HCT-116 cells at 0.009 to 0.018 uM measured after 24 hrs by crystal violet staining based assay; format: functional, cell-based; settings: dose 0.009-0.018 µM; procedure, shortened: as §3
A549 [25] = assay: Inhibition of HSP90 in human A549 cells assessed as down regulation of EGFR expression at 0.075 to 1.25 uM after 24 hrs by Western blot analysis; format: cell-based; settings: dose 0.075-1.25 µM
NCI-H1975 [26] = assay: Inhibition of HSP90 in human NCI-H1975 cells assessed as upregulation of HSP70 expression at 0.075 to 1.25 uM after 24 hrs by Western blot analysis; format: cell-based; settings: dose 0.075-1.25 µM

CCN(C(=O)c1cc(C(C)C)c(O)cc1O)c1ccc(Cn2c(=O)[nH]cc(F)c2=O)cc1
GI50 (HCT-116 [1]): 30 nM | IC50 [2]: 44.9 nM | GI50 (NCI-H1975 [3]): 30 nM | GI50 (A549 [4]): 40 nM | GI50 (NCI-H460): 30 nM

CCNC(=O)c1noc(-c2cc(C(C)C)c(O)cc2O)c1-c1ccc(CN2CCOCC2)cc1 [LUMINESPIB]
GI50 (NCI-H1975 [3]): 20 nM | GI50 (A549 [4]): 10 nM | GI50 (NCI-H460): 30 nM

COc1ccc(CN(C(=O)c2cc(C(C)C)c(O)cc2O)c2ccc(Cn3c(=O)c(F)cn(C4CCCO4)c3=O)cc2)cc1 (stereo not drawn)
GI50 (HCT-116 [1]): 720 nM | IC50 [2]: 58.8 nM | GI50 (NCI-H1975 [3]): 230 nM | GI50 (A549 [4]): 920 nM | GI50 (NCI-H460): 390 nM

CC(C)c1cc(C(=O)N(Cc2ccccc2)c2ccc(Cn3c(=O)c(F)cn(C4CCCO4)c3=O)cc2)c(O)cc1O (stereo not drawn)
GI50 (HCT-116 [1]): 780 nM | IC50 [2]: 45.3 nM | GI50 (NCI-H1975 [3]): 160 nM | GI50 (A549 [4]): 800 nM | GI50 (NCI-H460): 400 nM

CCCN(C(=O)c1cc(C(C)C)c(O)cc1O)c1ccc(Cn2c(=O)c(F)cn(C3CCCO3)c2=O)cc1 (stereo not drawn)
GI50 (HCT-116 [1]): 960 nM | IC50 [2]: 48.2 nM | GI50 (NCI-H1975 [3]): 340 nM | GI50 (A549 [4]): 650 nM | GI50 (NCI-H460): 520 nM

CCN(C(=O)c1cc(C(C)C)c(O)cc1O)c1ccc(Cn2c(=O)c(F)cn(C3CCCO3)c2=O)cc1 (stereo not drawn)
Activity (NCI-H1975 [5]): Active | Ratio IC50 (HCT-116 [6]): 15 | inhibition (A549 [7]): Active | Activity (A549 [8]): Active | GI50 (HCT-116 [1]): 10 nM | inhibition (A549 [9]): Active | inhibition (NCI-H1975 [10]): Active | Activity (NCI-H1975 [11]): Dose-dependent effect | inhibition (NCI-H1975 [12]): Active | Activity (A549 [13]): Dose-dependent effect | Activity (NCI-H1975 [14]): Dose-dependent effect | inhibition (NCI-H1975 [15]): Active | Activity (A549 [16]): Dose-dependent effect | Activity (A549 [17]): Dose-dependent effect | Activity (NCI-H1975 [18]): Dose-dependent effect | IC50 [2]: 27.8 nM | GI50 (NCI-H1975 [3]): 40 nM | inhibition (A549 [19]): Active | GI50 (A549 [4]): 70 nM | Activity (NCI-H1975 [20]): Dose-dependent effect | Activity (A549 [21]): Dose-dependent effect | Activity (A549 [22]): Dose-dependent effect | Activity (NCI-H1975 [23]): Dose-dependent effect | inhibition (HCT-116 [24]): Active | inhibition (A549 [25]): Active | GI50 (NCI-H460): 60 nM | inhibition (NCI-H1975 [26]): Active

C=CCN(C(=O)c1cc(C(C)C)c(O)cc1O)c1ccc(Cn2c(=O)[nH]cc(F)c2=O)cc1
GI50 (HCT-116 [1]): 80 nM | IC50 [2]: 48 nM | GI50 (NCI-H1975 [3]): 50 nM | GI50 (A549 [4]): 100 nM | GI50 (NCI-H460): 70 nM

CC(C)c1cc(C(=O)N(Cc2ccc(Cl)cc2)c2ccc(Cn3c(=O)c(F)cn(C4CCCO4)c3=O)cc2)c(O)cc1O (stereo not drawn)
GI50 (HCT-116 [1]): 700 nM | IC50 [2]: 54.7 nM | GI50 (NCI-H1975 [3]): 160 nM | GI50 (A549 [4]): 560 nM | GI50 (NCI-H460): 460 nM

O=c1[nH]c(=O)n(C2CCCO2)cc1F (stereo not drawn) [TEGAFUR]
GI50 (HCT-116 [1]): > 10000 nM | GI50 (A549 [4]): > 50000 nM

CC(C)c1cc(C(=O)Nc2ccc(Cn3c(=O)c(F)cn(C4CCCO4)c3=O)cc2)c(O)cc1O (stereo not drawn)
GI50 (HCT-116 [1]): > 10000 nM | IC50 [2]: > 1000 nM | GI50 (NCI-H1975 [3]): > 10000 nM | GI50 (A549 [4]): > 10000 nM | GI50 (NCI-H460): > 10000 nM

O=c1[nH]cc(F)c(=O)[nH]1 [FLUOROURACIL]
GI50 (HCT-116 [1]): > 10000 nM | GI50 (A549 [4]): 19800 nM

COc1c(C)cnc(Cn2cnc3c(Cl)nc(N)nc32)c1C [BIIB021]
GI50 (HCT-116 [1]): 150 nM | GI50 (NCI-H1975 [3]): 200 nM | GI50 (NCI-H460): 210 nM

C#CCN(C(=O)c1cc(C(C)C)c(O)cc1O)c1ccc(Cn2c(=O)[nH]cc(F)c2=O)cc1
GI50 (HCT-116 [1]): 40 nM | IC50 [2]: 54.4 nM | GI50 (NCI-H1975 [3]): 20 nM | GI50 (A549 [4]): 30 nM | GI50 (NCI-H460): 70 nM

CC(C)c1cc(-c2n[nH]c(=O)n2-c2ccc3c(ccn3C)c2)c(O)cc1O [GANETESPIB]
GI50 (HCT-116 [1]): 150 nM

CC(C)c1cc(C(=O)N(Cc2ccc(C#N)cc2)c2ccc(Cn3c(=O)c(F)cn(C4CCCO4)c3=O)cc2)c(O)cc1O (stereo not drawn)
GI50 (HCT-116 [1]): 410 nM | IC50 [2]: 45.3 nM | GI50 (NCI-H1975 [3]): 130 nM | GI50 (A549 [4]): 350 nM | GI50 (NCI-H460): 200 nM

CC(C)c1cc(C(=O)N(C)c2ccc(Cn3c(=O)c(F)cn(C4CCCO4)c3=O)cc2)c(O)cc1O (stereo not drawn)
GI50 (HCT-116 [1]): 120 nM | IC50 [2]: 40.9 nM | GI50 (NCI-H1975 [3]): 60 nM | GI50 (A549 [4]): 90 nM | GI50 (NCI-H460): 70 nM
